Results as given in ChEMBL document CHEMBL1126155, “Renin inhibitory pentols showing improved enteral bioavailability” (J Med Chem, 1992).

Tests used:
Renin [1] = molecular target: T1, Renin (Homo sapiens, UniProt P00797); assay: Concentration required for 50% inhibition of human plasma renin; assay type: cell-free
T1 sequence (P00797 whole entry): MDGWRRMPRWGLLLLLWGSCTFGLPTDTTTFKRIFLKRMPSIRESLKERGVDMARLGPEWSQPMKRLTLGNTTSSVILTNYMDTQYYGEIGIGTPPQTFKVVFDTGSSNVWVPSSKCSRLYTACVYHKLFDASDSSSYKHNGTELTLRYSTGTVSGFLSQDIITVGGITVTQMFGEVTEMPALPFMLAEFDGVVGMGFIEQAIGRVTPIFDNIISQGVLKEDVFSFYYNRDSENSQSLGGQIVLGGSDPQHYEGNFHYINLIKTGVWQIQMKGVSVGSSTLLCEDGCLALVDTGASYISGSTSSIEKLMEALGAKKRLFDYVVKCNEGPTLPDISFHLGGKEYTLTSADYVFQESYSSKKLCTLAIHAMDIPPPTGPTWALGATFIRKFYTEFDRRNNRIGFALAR
How it was run: (§1)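 Plasma renin from dog, human, rat, rhesus monkey or sheep plasma; assayed by a previously described plasma method, modified to be buffered at pH 7.4; IC50 in M.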

Renin [2] = molecular target: T1, Renin; assay: Concentration required for 50% inhibition of human kidney renin
Renin (Canis familiaris) = assay: Concentration required for 50% inhibition of dog plasma renin
Renin (Macaca mulatta) = assay: Concentration required for 50% inhibition of rhesus monkey plasma renin
Renin (Ovis aries) = assay: Concentration required for 50% inhibition of sheep plasma renin
Renin [3] = molecular target: T2, Renin (Rattus norvegicus, UniProt P08424); assay: Concentration required for 50% inhibition of rat plasma renin; assay type: cell-free; how it was run: as §1
T2 sequence (P08424 whole entry): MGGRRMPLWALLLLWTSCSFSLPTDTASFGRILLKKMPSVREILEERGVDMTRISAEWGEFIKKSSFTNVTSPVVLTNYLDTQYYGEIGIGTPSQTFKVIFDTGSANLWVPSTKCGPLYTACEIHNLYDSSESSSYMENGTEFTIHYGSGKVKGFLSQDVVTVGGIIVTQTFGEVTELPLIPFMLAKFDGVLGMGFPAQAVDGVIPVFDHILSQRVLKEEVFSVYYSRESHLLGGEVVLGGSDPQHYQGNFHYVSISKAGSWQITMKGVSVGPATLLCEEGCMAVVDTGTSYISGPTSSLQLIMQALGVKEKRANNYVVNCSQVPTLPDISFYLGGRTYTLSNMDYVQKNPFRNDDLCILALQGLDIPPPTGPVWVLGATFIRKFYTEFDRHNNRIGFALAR

Cathepsin D = Cathepsin D (Homo sapiens, UniProt P07339); assay: Concentration required for 50% inhibition of cathepsin D
How it was run: (§2)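 Pepsin and cathepsin D inhibition measured by an earlier-described method; inhibitor tested at concentrations up to 10^-4 M.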

Pepsin A = Pepsin A (Homo sapiens, UniProt P0DJD9); assay: Inhibition of pepsin; how it was run: as §2
Sequence of Pepsin A (P0DJD9 whole entry): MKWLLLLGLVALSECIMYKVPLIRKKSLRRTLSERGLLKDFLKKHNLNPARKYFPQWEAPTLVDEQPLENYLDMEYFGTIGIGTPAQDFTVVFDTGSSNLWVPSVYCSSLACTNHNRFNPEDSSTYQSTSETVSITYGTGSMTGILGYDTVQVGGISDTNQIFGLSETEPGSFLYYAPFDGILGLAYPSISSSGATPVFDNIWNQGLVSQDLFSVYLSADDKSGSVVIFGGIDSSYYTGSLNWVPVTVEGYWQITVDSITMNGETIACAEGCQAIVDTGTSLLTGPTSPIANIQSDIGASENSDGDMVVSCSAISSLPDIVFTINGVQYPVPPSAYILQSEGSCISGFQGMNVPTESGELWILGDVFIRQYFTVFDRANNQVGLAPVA

Sequence of Cathepsin D (P07339 65-162 limits assumed): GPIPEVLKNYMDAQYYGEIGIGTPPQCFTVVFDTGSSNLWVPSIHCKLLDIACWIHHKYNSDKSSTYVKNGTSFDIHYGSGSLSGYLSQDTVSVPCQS
Sequence of Cathepsin D (P07339 169-412 limits assumed): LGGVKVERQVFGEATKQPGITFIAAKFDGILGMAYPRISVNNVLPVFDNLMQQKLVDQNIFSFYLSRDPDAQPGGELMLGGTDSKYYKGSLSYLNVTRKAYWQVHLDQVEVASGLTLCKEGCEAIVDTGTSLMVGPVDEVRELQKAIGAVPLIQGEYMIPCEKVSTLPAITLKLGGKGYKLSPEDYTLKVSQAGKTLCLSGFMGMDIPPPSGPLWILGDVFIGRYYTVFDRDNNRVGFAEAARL

IC50 (Renin [1]) [nM]	IC50 (Renin [2]) [nM]	IC50 (Renin (Canis familiaris)) [nM]	IC50 (Renin (Macaca mulatta)) [nM]	IC50 (Renin (Ovis aries)) [nM]	IC50 (Renin [3]) [nM]	IC50 (Cathepsin D) [nM]	IC50 (Pepsin A) [nM]	Compound
1.5	2.4							CN(CCN(C)C(=O)N1CCOCC1)C(=O)O[C@@H](Cc1ccccc1)C(=O)NC(Cc1cnc[nH]1)C(=O)N[C@@H](CC1CCCCC1)[C@@H](O)[C@@H](O)[C@H](O)[C@H](O)CO (stereo partly specified)
110	50							CCC[C@H](NC(=O)[C@H](Cc1ccccc1)NC(=O)[C@@H](N)[C@@H](C)CC)C(=O)N[C@@H](CC1CCCCC1)[C@@H](O)[C@@H](O)[C@H](O)[C@H](O)CO
420	120							CCC[C@H](NC(=O)[C@H](Cc1ccccc1)NC(=O)[C@@H](N)[C@@H](C)CC)C(=O)N[C@@H](CC1CCCCC1)[C@@H](O)[C@@H](O)[C@H](O)[C@@H](O)CO
4.5	4.4	110	11	100	8000	> 100000	> 100000	CC(C)(C)S(=O)(=O)CC(Cc1ccccc1)C(=O)NC(Cc1c[nH]cn1)C(=O)N[C@@H](CC1CCCCC1)[C@@H](O)[C@@H](O)[C@H](O)[C@H](O)CO (stereo partly specified)
22	12							N[C@H]1CC[C@@H](C(=O)N[C@@H](Cc2ccccc2)C(=O)NC(Cc2c[nH]cn2)C(=O)N[C@@H](CC2CCCCC2)[C@@H](O)[C@@H](O)[C@H](O)[C@H](O)CO)CC1 (stereo partly specified)
